Compound activity (PubChem)
A selection: hits, their analogues and other compounds. The true share with any hit is near 2.9%.
SENP8 block-1: blocks human SENP8 cleavage of Nedd8 substrate. Q96LD8. recombinant SENP8, Nedd8 substrate fluorescence. inhibition, % at 20 µM. 360,000 tested, 0.64% active. AID 602440; in the data active = inhibition mostly above about 40%, no sharp cut-off; inactive = mostly below about 27%
Target sequence (Q96LD8 whole entry, looked up): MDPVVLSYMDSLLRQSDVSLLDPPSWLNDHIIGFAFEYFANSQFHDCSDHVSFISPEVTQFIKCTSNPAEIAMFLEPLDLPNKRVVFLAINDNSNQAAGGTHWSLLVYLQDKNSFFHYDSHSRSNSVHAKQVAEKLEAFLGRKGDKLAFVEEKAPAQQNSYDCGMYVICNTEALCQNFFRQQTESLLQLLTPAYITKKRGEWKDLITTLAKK
SENP6 inh: SENP6 protease inhibition. Recombinant SENP6 catalytic domain, aminoluciferin luminescence. inhibition, % at 10 µM. 330,000 tested, 1.8% active. AID 2599. Q9GZR1;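 active = inhibition above about 50% at the single tested dose, limit read from the data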
HSP90 inh: blocks HSP90-mediated luciferase refolding in reticulocyte lysate | Rabbit reticulocyte lysate, luciferase refolding luminescence, 3 h | inhibition, % at 5.6 µM | 290,000 tested, 0.91% active | AID 1789;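 active = inhibition above the screen-wide mean plus 3 SD, computed separately per campaign, cut at about 16% in these data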;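 also: inhibitors lower the luminescence because luciferase stays unfolded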
SENP7 inh: blocks the human protease SENP7 | recombinant SENP7, Z-RLRGG-aminoluciferin luminescence, 40 min | 330,000 tested, 1.5% active | Q9BQF6 | inhibition, % at 5 µM;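 active = inhibition above about 50% at the single test dose, limit read from the data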
SENP8 block-2: SENP8 protease inhibition; Q96LD8; purified SENP8, Z-RLRGG-aminoluciferin cleavage, luminescence; inhibition, % at 10 µM; AID 2540; 330,000 tested, 1.2% active; in the data active = inhibition above about 50%
SENP1 inh: blocks the human SENP1 SUMO protease catalytic domain | 360,000 tested, 0.21% active | recombinant SENP1 catalytic domain, CyPet-SUMO1-YPet FRET cleavage | inhibition, % at 10 µM;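 active = inhibition at least 30% at 10 µM, raw YFP signal under a set limit, fluorescence ratio 0.5 to 1.5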
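Material: hSENP1 catalytic domain, recombinant; medium: Tris pH 8 with BME, BSA, NP40 and catalase; compound: single concentration of 10 µM compound, 0.5% DMSO final; technique: FRET read of cyan and yellow fluorescence; timing: 50 min enzyme reaction, room temperature, light-protected; reagent: SFCypet-SUMO1-SFYpet substrate at 25 nM; control set: no-enzyme low, enzyme-DMSO high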
SENP8 confirm: human SENP8 inhibition, confirmed. shares compounds with SENP7 inh. Recombinant SENP8, Z-RLRGG-aminoluciferin luminescence, 60 min. inhibition, % at 12.5 µM. 6,200 tested, 40% active. AID 488912;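 active = mean inhibition across replicates above about 50%, limit read from the data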
SENP6 confirm: confirmation of human SENP6 protease inhibitors | shares compounds with SENP7 inh | recombinant SENP6, Z-RLRGG-aminoluciferin luminescence | 6,200 tested, 58% active | AID 488915 | inhibition, % at 12.5 µM
SENP7 confirm: human SENP7 inhibition, confirmed. inhibition, % at 12.5 µM. AID 488917. recombinant SENP7, Z-RLRGG-aminoluciferin luminescence, 40 min. shares compounds with SENP7 inh. 6,200 tested, 69% active
Casp3 SENP sel: selectivity test for SENP inhibitors: human caspase-3 inhibition. shares compounds with SENP7 inh. purified caspase-3, Z-DEVD-aminoluciferin luminescence, 60 min. inhibition, % at 12.5 µM. 6,200 tested, 60% active;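 active = mean inhibition above about 50%, limit read from the data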
Target sequence (P42574 28-227 limits assumed): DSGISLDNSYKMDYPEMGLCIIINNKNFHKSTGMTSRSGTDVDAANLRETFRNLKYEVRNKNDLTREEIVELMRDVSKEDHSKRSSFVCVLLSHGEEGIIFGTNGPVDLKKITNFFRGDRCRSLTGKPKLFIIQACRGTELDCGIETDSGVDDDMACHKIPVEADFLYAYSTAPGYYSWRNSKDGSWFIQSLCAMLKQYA
SENP luc ctr: interferes with luciferase luminescence in SENP counter-screen; shares compounds with SENP7 inh; Pre-incubated SENP8/Z-RLRGG-aminoluciferin, luciferase luminescence interference; inhibition, % at 12.5 µM; 6,200 tested, 39% active;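 active = mean inhibition above about 50% when retested at one dose, limit read from the data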
SENP1 inh conf: confirmation of human SENP1 SUMO protease inhibitors; shares compounds with SENP1 inh; recombinant SENP1, CyPet-SUMO1-YPet FRET cleavage; inhibition, % at 10 µM; 520 tested, 34% active; in the data active = inhibition mostly above about 35%, no sharp cut-off; inactive = mostly below about 32%
SENP1 kin conf: confirmation of human SENP1 SUMO protease inhibitors, kinetic; recombinant SENP1, CyPet-SUMO1-YPet FRET kinetic cleavage; shares compounds with SENP1 inh; 520 tested, 26% active; inhibition, % at 10 µM; in the data active = inhibition mostly above about 32%, no sharp cut-off; inactive = mostly below about 29%
Large screens that a line does not name were inactive (follow-up assays come after a bar, where shown).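 The calls were made as follows, unless noted: active = mean inhibition above about 50% in the one-dose retest (limit read from the data); inactive = the rest.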

Brc1ccccc1/C=N/Nc1ccccn1	SENP7 inh 86.4, SENP1 inh 44.4 | SENP8 confirm inactive | SENP6 confirm inactive | SENP7 confirm inactive | Casp3 SENP sel inactive | SENP luc ctr inactive | SENP1 inh conf inactive | SENP1 kin conf inactive
Cc1cc2cc(C#N)c(SCC(=O)Nc3nonc3C)nc2cc1C	SENP6 inh 99.2, SENP1 inh 64.8 | SENP8 confirm inactive | SENP6 confirm inactive | SENP7 confirm inactive | Casp3 SENP sel inactive | SENP luc ctr inactive | SENP1 inh conf inactive | SENP1 kin conf inactive
Nc1nn(-c2ccccc2)c2ccc([N+](=O)[O-])cc12	SENP6 inh 72.3, SENP7 inh 74.8, SENP8 block-2 54.2, SENP1 inh 32.3 | SENP8 confirm 74.6 | SENP6 confirm 71.6 | SENP7 confirm 91.3 | Casp3 SENP sel 84.7 | SENP luc ctr 73.0 | SENP1 inh conf inactive | SENP1 kin conf inactive
COC(=O)N(C)c1nc2ccccc2s1	none
OCCNC(=S)Nc1ccc2nsnc2c1	SENP6 inh 81.9, SENP8 block-2 60.6, SENP1 inh 36.0 | SENP8 confirm inactive | SENP6 confirm inactive | SENP7 confirm inactive | Casp3 SENP sel inactive | SENP luc ctr inactive | SENP1 inh conf inactive | SENP1 kin conf inactive
O=C(Nc1ccc2c(c1)OCO2)C(=O)c1c[nH]c2ccccc12	SENP7 inh 81.5, SENP1 inh 31.2 | SENP8 confirm inactive | SENP6 confirm inactive | SENP7 confirm 78.9 | Casp3 SENP sel 75.0 | SENP luc ctr inactive | SENP1 inh conf inactive | SENP1 kin conf 31.8
C=CCn1c(Oc2ccc(C=O)cc2OCC)nc2c1c(=O)n(C)c(=O)n2C	none
Cc1ccc(CNC(=O)C2CCC(=O)N(C3CC3)C2)cc1 (stereo not given)	none
CN1C(=O)/C(=C\c2ccc(OC(=O)c3ccco3)cc2)SC1=S	SENP6 inh 73.9, SENP7 inh 71.7, SENP1 inh 44.2 | SENP8 confirm inactive | SENP6 confirm inactive | SENP7 confirm inactive | Casp3 SENP sel inactive | SENP luc ctr inactive | SENP1 inh conf inactive | SENP1 kin conf inactive
CCOC(=O)c1sc(NNC(=O)c2ccc(C)cc2)nc1C	none
Cc1nn(-c2ccccc2)c(Cl)c1/C=N/Nc1nc2ccccc2n1C	SENP7 inh 64.7, SENP8 block-2 54.5, SENP1 inh 32.8 | SENP8 confirm inactive | SENP6 confirm inactive | SENP7 confirm 92.9 | Casp3 SENP sel 67.8 | SENP luc ctr inactive | SENP1 inh conf inactive | SENP1 kin conf inactive
Cc1cc(NC(=O)CCN2C(=O)C3C4C=CC(C4)C3C2=O)ccc1Br (stereo not given)	none
COc1ccc(S(=O)(=O)Nc2ccccc2C(=O)NCc2cccnc2)cc1OC	none
CN1C(=O)/C(=C/c2ccc(OC(=O)c3ccco3)cc2)SC1=S	SENP6 inh 72.5, SENP7 inh 79.1, SENP8 block-2 75.0, SENP1 inh 46.0 | SENP8 confirm inactive | SENP6 confirm inactive | SENP7 confirm inactive | Casp3 SENP sel inactive | SENP luc ctr inactive | SENP1 inh conf inactive | SENP1 kin conf inactive
COC(=O)[C@]12CCCCC=C1N(Cc1ccc(Cl)cc1Cl)C(=O)[C@H](CC(=O)NCCc1ccccc1OC)C2	none (no result: SENP6 inh, HSP90 inh, SENP7 inh, SENP8 block-2)
CCN(CC(=O)Nc1ccccc1OC)C(=O)COc1ccc2ccccc2c1	none
